Source: PubChem (Johns Hopkins Ion Channel Center)
Sampled rows, rich in hits. Any-hit rate of the full collection: about 3.5%.
RGS4 inh: human RGS4 inhibition | AID 463165 | HEK293 M3R/RGS4 inducible, Fluo-4 calcium flux; hits give high values; triggered by carbachol at its EC20 | hit rate 0.45% among 310,000 | B-score at 10 µM | P49798;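 active = B-score, a plate-corrected calcium signal, over three deviations above library mean, with baseline fluorescence within five deviations of library mean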;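 also: RGS4 expression induced by doxycycline in cells with stable M3 receptor; B-score is computed from the integrated fluorescence ratio over baseline after carbachol; higher B-score means a larger calcium signal and so more RGS4 inhibition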
Target sequence (P49798 whole entry, looked up): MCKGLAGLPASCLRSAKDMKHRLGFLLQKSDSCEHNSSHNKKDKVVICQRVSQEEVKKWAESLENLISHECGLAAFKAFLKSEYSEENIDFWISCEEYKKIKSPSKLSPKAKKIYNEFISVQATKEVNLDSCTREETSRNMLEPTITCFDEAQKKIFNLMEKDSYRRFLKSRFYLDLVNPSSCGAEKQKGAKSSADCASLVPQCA
MrgX1 antag: antagonists of human MrgX1 receptor; Q96LB2; MRGX1-HEK293 calcium flux, Fluo-4, BAM8-22 antagonism; hits give low values; B-score at 10 µM; AID 588676; hit rate 1.3% among 310,000;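 active = calcium-response B-score plate-corrected more than 3 library SD below zero, starting fluorescence within 5 deviations, no agonist response on first addition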;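 also: peak minus trough fluorescence over baseline after final BAM8-22 challenge near maximal dose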
Target sequence (Q96LB2 whole entry, looked up): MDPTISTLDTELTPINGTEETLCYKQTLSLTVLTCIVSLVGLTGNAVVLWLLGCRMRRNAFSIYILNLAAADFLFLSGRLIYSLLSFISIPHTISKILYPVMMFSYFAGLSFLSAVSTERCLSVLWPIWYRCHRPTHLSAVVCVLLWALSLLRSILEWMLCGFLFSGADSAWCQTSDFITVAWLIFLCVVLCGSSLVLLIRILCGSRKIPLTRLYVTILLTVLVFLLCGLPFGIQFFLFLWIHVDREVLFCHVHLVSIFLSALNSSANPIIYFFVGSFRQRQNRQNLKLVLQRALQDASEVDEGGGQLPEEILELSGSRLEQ
MrgX1 ag: agonists of human MrgX1 receptor. MrgX1-HEK293 cells, Fluo-4 calcium fluorescence, agonist mode; hits give high values. AID 588627. hit rate 0.44% among 310,000. B-score at 10 µM;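 active = calcium response B-score plate-corrected fluorescence ratio at least 3 library SD, with starting fluorescence B-score inside 5 SD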
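times = overnight plating, then 30 min 37 °C plus 30 min room-temperature dye loading | assay system = stable human MrgX1 HEK293 cell line | input = fifteen thousand cells per well | signal = kinetic calcium dye fluorescence, Fluo-4 NW | dosing = compound delivered in addition one of three | read-out = B-scored fluorescence response ratio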
RGS4 pot: RGS4 potentiation or activation; hit rate 0.92% among 310,000; AID 463111; B-score at 10 µM; HEK293 M3R/inducible RGS4, carbachol calcium flux Fluo4; hits give low values;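 active = B-score of the integrated calcium signal more than 4 SD below the library mean, with starting fluorescence not abnormally high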;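 also: negative B-score means reduced calcium response which marks RGS4 activation or potentiation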
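System – HEK293 FlpIn-TREx cells, stable M3R, doxycycline-inducible RGS4 · Reagent – ECmax carbachol challenge · Times – compound preincubation 20 min at room temperature before agonist · Technique – Fluo4 fluorescence kinetic imaging of calcium · Measure – B score of integrated Fluo4 ratio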
MrgX1 allo act: human MrgX1 positive allosteric modulation, primary screen; hit rate 0.63% among 310,000; MrgX1-HEK293, Fluo-4 calcium flux, FDSS; hits give high values; B-score at 10 µM; AID 588675; Q96LB2;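 active = plate-corrected calcium response at least 3 library SD above typical, normal starting fluorescence, not activating the receptor alone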;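 also: compound read alongside a low EC10 to EC30 dose of BAM8-22 agonist; peak minus trough fluorescence over baseline measured at the second addition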
MrgX1 PAM conf: confirmation of human MrgX1 receptor positive allosteric modulators | shares compounds with MrgX1 allo act | MrgX1-HEK293, Fluo-4 calcium fluorescence, FDSS | activation (ratio percentage), % at 10 µM | hit rate 13% among 1,200;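 active = ratio at least 3 SD above the weak peptide control, stable starting fluorescence, no direct agonism earlier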;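 also: compound followed by low BAM8-22 agonist challenge near EC20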
HEK293 Ca flux: MrgX1 antagonist counter-screen hit in parental HEK293 cells; hit rate 2% among 4,000; Fluo-4 calcium fluorescence, FDSS; AID 624111; shares compounds with MrgX1 antag; fluorescence ratio F(max-min)/F0 at 10 µM;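 active = duplicate-averaged calcium fluorescence ratio at least three times the standard deviation of buffer wells, a nonspecific response in parental cells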
HEK293 Ca counter: activity in parental HEK293 cells without MrgX1. AID 624114. fluorescence ratio F(max-min)/F0 at 10 µM. hit rate 0.4% among 4,000. shares compounds with MrgX1 antag. parental HEK293 calcium flux, Fluo-4 fluorescence ratio; hits give high values;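 active = calcium fluorescence ratio, averaged over duplicates, at least 3 SD of the buffer-well ratio, meaning a nonspecific response in receptor-free cells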;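 also: untransfected parental HEK293 lacking MrgX1 used as counterscreen for MrgX1 allosteric activators; fluorescence change taken during the second addition on a kinetic imager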
HEK293 Ca cntr2: activity in parental HEK293 cells lacking MrgX1 receptor; AID 624115; Fluo-4 calcium fluorescence (FDSS); hits give high values; fluorescence ratio F(max-min)/F0 at 10 µM; hit rate 8.7% among 4,000; shares compounds with MrgX1 antag;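 active = calcium fluorescence ratio at least three times the spread of buffer wells, meaning a non-specific response in parental cells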
* = called active by the depositor; i = inactive; . = no result given.

SMILES | RGS4 inh | MrgX1 antag | MrgX1 ag | RGS4 pot | MrgX1 allo act | MrgX1 PAM conf | HEK293 Ca flux | HEK293 Ca counter | HEK293 Ca cntr2
COCc1cc(=O)[nH]c(/N=C(\N)Nc2ccccc2C)n1 | i | i | i | i | 21* | i | i | i | i
CC12COC3(C(=O)Nc4ccccc4)CC1CCC32C (stereo unspecified) | i | i | i | i | 9.7* | i | i | i | i
COC(=O)c1ccc(NC(=O)CNS(=O)(=O)c2cccs2)cc1 | i | i | i | i | i | . | . | . | .
CC1=C(C)CS(=O)N(S(=O)(=O)c2ccccc2)C1 (stereo unspecified) | i | i | i | i | i | . | . | . | .
NC(=O)c1oc2ccccc2c1NC(=O)C1CCCCC1 | i | i | i | i | 10* | i | i | i | i
Cn1c(CNC(=O)CNS(=O)(=O)c2ccc(Cl)cc2)cc(=O)n(C)c1=O | i | i | i | i | i | . | . | . | .
COc1ccccc1CCCNC(=O)C1CCC(=O)N(CCc2ccc(Cl)cc2)C1 (stereo unspecified) | i | i | i | i | i | . | . | . | .
COCC1CCCN(Cc2nc(C(c3ccccc3)c3ccccc3)no2)C1 (stereo unspecified) | i | i | i | i | 14* | 10%* | i | i | i
O=c1[nH]c2ccccc2cc1CN(Cc1ccco1)S(=O)(=O)c1ccccc1 | i | i | i | i | i | . | . | . | .
CC(C)c1ccc(C(N)=S)cc1 | i | i | i | i | 14* | i | i | i | i
O=C(Nc1ccc2c(c1)OCO2)c1ccc(Br)c(S(=O)(=O)N2CCCC2)c1 | i | i | i | i | 14* | i | i | i | i
O=C(COC(=O)c1cc(=O)[nH]c2ccccc12)NC1CCCCCCC1 | i | i | i | i | 9.7* | i | i | i | i
COCCNC(=S)N(CCN(C)C)Cc1cc2cc3c(cc2[nH]c1=O)OCO3 | i | i | i | i | i | . | . | . | .
O/C=c1\ccc2cccc3nc(C(F)(F)F)nc1c23 | i | i | i | i | i | . | . | . | .
Cn1cc(/C=C/C(=O)c2ccccc2)c2ccccc21 | i | i | i | i | i | . | . | . | .
CC1(C)CC2CC(C)(CN2Cc2c(O)ccc3ccccc23)C1 (stereo unspecified) | i | i | i | i | 7.4* | i | i | i | 53*
Cc1[nH][nH]c(=O)c1C(c1ccc(-c2ccc(Cl)c(Cl)c2)o1)c1c(C)[nH][nH]c1=O | i | i | i | i | i | . | . | . | .
COc1ccc(C(=O)CCN2CCN(c3ccccc3F)CC2)cc1 | i | i | i | i | 20* | i | i | i | i
NC1=NC[C@@H](Cc2ccc(O)cc2)N1CCc1cc(C(F)(F)F)cc(C(F)(F)F)c1 | i | i | i | i | i | . | . | . | .
Cc1ccccc1CC1(CO)CCCN(C(=O)c2ccccc2N(C)C)C1 (stereo unspecified) | i | i | i | i | i | . | . | . | .
CC1=CSC2=NC(=O)/C(=C\c3cccn3-c3ccc([N+](=O)[O-])cc3)C(=N)N12 | i | i | i | i | 26* | 24%* | i | i | i
CN(Cc1ccccc1)C(=O)COC(=O)CCNC(=O)c1ccccc1Cl | i | i | i | i | i | . | . | . | .
Cc1ccc(C)n1-n1cnc2sc(-c3ccccc3)cc2c1=O | i | i | i | i | 7.8* | i | i | i | i
CC1(c2nnc(-c3ccc(F)cc3)o2)CC(c2c(Cl)cccc2Cl)=NO1 (stereo unspecified) | i | i | i | i | i | . | . | . | .
CCCCCOc1ccc(Br)cc1CSC(=N)N | i | . | . | i | . | . | . | . | .
SMILES | RGS4 inh | MrgX1 antag | MrgX1 ag | RGS4 pot | MrgX1 allo act | MrgX1 PAM conf | HEK293 Ca flux | HEK293 Ca counter | HEK293 Ca cntr2
CCOC(=O)C1CCCN(C(=O)CCCn2c(=O)c3cccn3c3cccnc32)C1 (stereo unspecified) | i | i | i | i | i | . | . | . | .
O=S(=O)(CC(O)COc1ccc(Br)cc1)c1ccccc1 (stereo unspecified) | i | i | i | i | 9* | i | i | i | i
COc1ccc(CCNC(=O)C2Cc3ccccc3C(=O)O2)cc1 (stereo unspecified) | i | i | i | i | 14* | i | i | i | i
CC(C)CNc1ncnc2c1cnn2Cc1ccccc1Cl | i | i | i | i | 10* | i | i | i | i
COc1ccccc1CCNC(=O)CSc1ccc(-c2cccs2)nn1 | i | i | i | i | 7.9* | i | i | i | i
CC(C)CC(CO)N1CCN(C(=O)c2cccc(C(F)(F)F)c2)CCC1=O (stereo unspecified) | i | i | i | i | 10* | i | i | i | i
CCOC(=O)C1CCN(C(=O)CN2C(=O)c3cccnc3Oc3ccccc32)CC1 | i | i | i | i | 8.3* | i | i | i | i
COc1ccccc1Oc1ncnc2c1oc1ccccc12 | i | i | i | i | 15* | 33%* | i | i | i
O=C1O[C@@H]([C@H](O)CO)C(O)=C1O | i | i | i | i | i | . | . | . | .
CCC(C)(C)n1nnnc1C(c1ccc(Cl)cc1)N1CCN(C)CC1 (stereo unspecified) | i | i | i | i | 11* | i | i | i | i
COc1ccc(OCCN2CCN(C(=O)c3ccc(OC)c(OC)c3)CC2)cc1 | i | i | i | i | i | . | . | . | .
CC(C)(C)c1ccc(OCCCN2CCCC2)cc1 | i | i | i | i | i | . | . | . | .
c1ccc2nc(-c3nccs3)ccc2c1 | i | i | i | i | 6.5* | i | i | i | i
CC(=O)c1ccc(NC(=O)Nc2ccc3c(c2)nc(C)n3C)cc1 | i | i | i | i | 8.8* | i | i | i | i
CC(C)C(=O)NCC(c1ccc2c(c1)OCO2)N1CCOCC1 (stereo unspecified) | i | i | i | i | i | . | . | . | .
